According to article PMC6426446 (Bioorganic & medicinal chemistry, 2010):
Entries after “also recorded” stand apart in the source; their conditions may differ.

Legend:
[1] = test system: MCF-7 human breast carcinoma cells; assay: Lactate assay; type: cell-based; settings: MCF-7 cells, 3 h, varying concentrations
Summary of the method: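 MCF-7 cells seeded at 2 × 10^5 per well and grown 24 h (about 50% confluence). Wells rinsed with pre-warmed Krebs-Ringer buffer, then exposed for 3 h to test compound in buffer against buffer-only controls. Supernatant lactate measured as absorbance change at 363 nm and converted using extinction coefficient 9.1 mM−1 cm−1. Three determinations per point; experiments repeated at least three times.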

[2] = test system: CRL-2365 (brain glioblastoma); assay: MTT assay CRL-2365; type: cell-based; settings: Homo sapiens, read-out: IC50 MTT assay CRL-2365
Summary of the method: (§1)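 Standard MTT growth-inhibition assay with DMSO as vehicle. CRL-2365 and CRL-2366 were kept in DMEM; MCF-7, A549 and mouse 3LL in RPMI-1640. Both media carried 10% fetal bovine serum, penicillin G (100 U/mL) and streptomycin (100 μg/mL). MCF-10A breast cells were grown in Mammary Epithelial Growth Medium.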

[3] = test system: CRL-2366 (DNA repair deficient brain glioblastoma); assay: MTT assay CRL-2366; type: cell-based; settings: Homo sapiens, read-out: IC50 MTT assay CRL-2366
Summary of the method: as §1

[4] = molecular target: NADH-ubiquinone oxidoreductase (mitochondrial complex I) (Bos taurus, UniProt P03887+P17694+P42026); assay: NADH-ubiquinone; type: biochemical, bovine; settings: compared with 12
Chain of NADH-ubiquinone oxidoreductase (mitochondrial complex I) (P03887 whole entry): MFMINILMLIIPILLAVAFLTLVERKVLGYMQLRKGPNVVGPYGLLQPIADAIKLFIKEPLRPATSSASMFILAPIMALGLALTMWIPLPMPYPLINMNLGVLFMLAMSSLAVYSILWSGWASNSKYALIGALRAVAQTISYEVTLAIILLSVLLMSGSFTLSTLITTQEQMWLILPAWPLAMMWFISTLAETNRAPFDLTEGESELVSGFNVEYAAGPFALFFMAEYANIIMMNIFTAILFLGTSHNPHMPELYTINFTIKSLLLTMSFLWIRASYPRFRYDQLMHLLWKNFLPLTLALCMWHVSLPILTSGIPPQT
Chain of NADH-ubiquinone oxidoreductase (mitochondrial complex I) (P42026 38-216): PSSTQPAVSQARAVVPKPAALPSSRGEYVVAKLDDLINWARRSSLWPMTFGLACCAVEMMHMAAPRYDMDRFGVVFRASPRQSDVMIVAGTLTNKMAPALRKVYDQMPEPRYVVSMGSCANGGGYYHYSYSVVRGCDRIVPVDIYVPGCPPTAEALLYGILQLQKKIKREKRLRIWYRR
Chain of NADH-ubiquinone oxidoreductase (mitochondrial complex I) (P17694 34-463): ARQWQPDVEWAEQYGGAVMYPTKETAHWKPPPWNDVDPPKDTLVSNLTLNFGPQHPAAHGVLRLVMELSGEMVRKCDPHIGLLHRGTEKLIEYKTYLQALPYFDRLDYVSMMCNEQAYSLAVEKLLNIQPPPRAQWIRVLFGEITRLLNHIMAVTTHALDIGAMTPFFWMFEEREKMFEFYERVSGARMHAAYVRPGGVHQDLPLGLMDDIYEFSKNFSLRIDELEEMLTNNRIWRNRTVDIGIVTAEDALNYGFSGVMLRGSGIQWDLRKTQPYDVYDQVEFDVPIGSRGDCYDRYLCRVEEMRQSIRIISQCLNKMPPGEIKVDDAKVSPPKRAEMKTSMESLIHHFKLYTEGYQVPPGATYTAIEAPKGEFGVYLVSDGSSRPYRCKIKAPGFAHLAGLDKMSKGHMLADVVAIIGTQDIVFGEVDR

[5] = Stability of purified compound; type: physicochemical
[6] = test system: cultured human and mouse cell lines; assay: MTT assay, all tested cell lines; type: cell-based
Summary of the method: as §1

[7] = molecular target: NADH oxidase (complexes I, III and IV) (Bos taurus, UniProt P03887+P17694+P42026); assay: NADH oxidase activity in bovine heart submitochondrial particles; type: biochemical; settings: bovine heart SMP
Chain of NADH oxidase (complexes I, III and IV) (P03887 whole entry): as the sequence (P03887 whole entry) above
Chain of NADH oxidase (complexes I, III and IV) (P42026 38-216): as the sequence (P42026 38-216) above
Chain of NADH oxidase (complexes I, III and IV) (P17694 34-463): as the sequence (P17694 34-463) above

NADH fumarate reductase = settings: cited from earlier work

IC50 [2] [µM]	IC50 [3] [µM]	Compound	Stimulation of lactate production (in words) [1]	further results
> 31	> 31	CCCCCCCC[C@](C)(O)CCc1oc(=O)c(C)c(O)c1C [Compound 14, (S)-6-[3-Hydroxy-3-methylundecyl]-3,5-dimethyl-4-hydroxypyran-2-one]	weakly stimulated	
		CCCCCCCC[C@](C)(O)CCc1oc(OC)c(C)c(=O)c1C [Compound 17, (S)-2-[3-Hydroxy-3-methylundecyl]-6-methoxy-3,5-dimethyl-4H-pyran-4-one]	strongly stimulated	
> 31	> 31	CCCCCCCC[C@@](C)(O)CCc1oc(=O)c(C)c(O)c1C [Compound 13, (R)-6-[3-Hydroxy-3-methylundecyl]-3,5-dimethyl-4-hydroxypyran-2-one]		
		CCCCCCCCC(C)(O)CCc1[nH]c(=O)c(C)c(O)c1C (racemic) [Compound 21, (rac)-6-[3-Hydroxy-3-methylundecyl]-3,5-dimethyl-4-hydroxypyridin-2-one]		Potency relative to 12 as inhibitor of NADH-ubiquinone oxidoreductase [4]: more than 10 fold; Stability after purification by preparative thin layer chromatography [5]: rather unstable
> 31	> 31	CCCCCCCCC(C)(O)CCc1oc(=O)c(C)c(O)c1C (racemic) [Compound 12, (rac)-6-[3-Hydroxy-3-methylundecyl]-3,5-dimethyl-4-hydroxypyran-2-one]		
		CCCCCCCCC(C)(O)CCc1oc(C)c(C)c(=O)c1C (racemic) [Compound 18, (rac)-2-[3-Hydroxy-3-methylundecyl]-3,5,6-trimethyl-4H-pyran-4-one]		Cytotoxicity (in words) [6]: no cytotoxicity
		CCCCC(O)Cc1oc(OC)c(C)c(=O)c1C (stereo not shown) [Compound 22, 2-(2-Hydroxyhexyl)-6-methoxy-3,5-dimethyl-4H-pyran-4-one]	weakly stimulated	Inhibition of mitochondrial respiratory chain function (in words) [7]: did not inhibit; also recorded: no inhibitory activity
		CCCCCCCCCC(O)Cc1oc(OC)c(C)c(=O)c1C (stereo not shown) [Compound 1, 2-(2-Hydroxyundecyl)-6-methoxy-3,5-dimethyl-4H-pyran-4-one]	strongly stimulated	Inhibitory activity toward NADH fumarate reductase (in words) (NADH fumarate reductase): strong inhibitory activity
		COc1oc(CC(O)CCCCCOc2ccc(-c3ccccc3)cc2)c(C)c(=O)c1C (stereo not shown) [Compound 30, 2-[2-Hydroxy-7-(4-phenyl)phenoxyheptyl]-6-methoxy-3,5-dimethyl-4H-pyran-4-one]	strongly stimulated	
